Rows were chosen to be rich in hits. Some 1.7% of all compounds tested hit in one or more screens of this group.
A3A deaminase: inhibitors of human APOBEC3A DNA deaminase; P31941; recombinant A3A, FAM/TAMRA ssDNA deamination fluorescence; inhibition, % at 20 µM; actives 0.41% (n = 330,000); AID 493011;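 active = at least 40% inhibition at 20 µM here, with at most 30% in a related deaminase screen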;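 also: plate controls were A3A with DMSO for no effect and wells lacking A3A enzyme for full effect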
Target sequence (P31941 whole entry, looked up): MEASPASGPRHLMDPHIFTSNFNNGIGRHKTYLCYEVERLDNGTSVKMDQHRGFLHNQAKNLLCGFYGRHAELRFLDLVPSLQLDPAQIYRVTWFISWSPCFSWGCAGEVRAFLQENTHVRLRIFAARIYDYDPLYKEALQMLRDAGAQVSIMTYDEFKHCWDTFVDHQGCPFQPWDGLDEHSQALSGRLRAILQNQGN
C-LANA FP: inhibitors of KSHV LANA C-terminal domain DNA binding; MBP-C-LANA/FAM-LBS DNA binding, fluorescence polarization; AID 504423; actives 0.078% (n = 340,000); inhibition, % at 9 µM;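 active = highest replicate inhibition at or above 60% at 9 µM, even if other replicates fall short; inactive = all replicates below 60% inhibition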;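 also: 0% = neutral control wells and 100% = 4 µM acridine orange control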
APOBEC3G inh: inhibitors of human APOBEC3G DNA deaminase; recombinant A3G, ssDNA deamination FAM/TAMRA fluorescence; inhibition, % at 20 µM; actives 0.28% (n = 330,000);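 active = inhibition of at least 40% at 20 µM, with no more than 30% in the related APOBEC3A deaminase screen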;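 also: plate controls were DMSO wells with A3G for no effect and wells lacking A3G enzyme for full effect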
Target sequence (Q9HC16 whole entry, looked up): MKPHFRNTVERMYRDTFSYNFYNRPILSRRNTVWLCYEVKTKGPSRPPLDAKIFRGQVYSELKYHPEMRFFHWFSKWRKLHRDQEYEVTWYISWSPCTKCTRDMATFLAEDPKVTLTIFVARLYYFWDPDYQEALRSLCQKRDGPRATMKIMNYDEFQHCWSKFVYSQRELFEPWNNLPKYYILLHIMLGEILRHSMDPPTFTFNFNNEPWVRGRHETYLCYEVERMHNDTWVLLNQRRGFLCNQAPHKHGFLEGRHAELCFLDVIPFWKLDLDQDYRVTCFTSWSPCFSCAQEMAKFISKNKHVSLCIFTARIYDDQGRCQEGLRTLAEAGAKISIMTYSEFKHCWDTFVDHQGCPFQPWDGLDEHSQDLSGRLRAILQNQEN
Keap1 Nrf2 FP: inhibitors of human Keap1-Nrf2 protein-protein interaction. Keap1 Kelch-Nrf2 peptide fluorescence polarization, 1536-well. inhibition, % at 9.4 µM. actives 0.15% (n = 340,000); in the data active = inhibition above about 12%;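 also: human Keap1 Kelch domain with fluorescein labeled Nrf2 9mer peptide probe; 0% = neutral control wells and 100% = peptide positive control; higher means more block of Keap1 binding to Nrf2 peptide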
CAL PDZ FP-1: blocks peptide binding to the human CAL PDZ domain; purified CAL PDZ, TMR-peptide fluorescence polarization, 1 h; inhibition, % at 24.9 µM; actives 0.92% (n = 300,000);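 active = mean inhibition of at least 30% with at least half of replicates also reaching 30%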;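 also: 0% = DMSO neutral control and 100% = excess unlabeled competitor peptide PRC23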
CAL PDZ FP-2: inhibitors of human CAL PDZ peptide binding; Q9HD26; purified CAL PDZ, TMR-peptide fluorescence polarization, 1 h; inhibition, % at 20 µM; actives 0.02% (n = 330,000);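 active = highest replicate inhibition of at least 40%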;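 also: plate controls were DMSO neutral control wells for no effect and unlabeled competitor peptide control wells for full effect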
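material = purified tagged CAL PDZ domain construct (CerCALP) | buffer or medium = sodium phosphate/NaCl buffer pH 7.4 with TCEP, IgG, Thesit | reagent = TMR-labelled reporter peptide T*-PRC34 bound in PDZ groove | incubation = 1 h room-temperature incubation prior to read | measured by = fluorescence polarization (mP) | evaluation = percent inhibition from loss of millipolarization | control set = unlabelled peptide and DMSO controls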
APOBEC3A confirm: APOBEC3A (human) deaminase inhibition, confirmed. shares compounds with A3A deaminase. recombinant A3A, ssDNA deaminase UDG fluorescence assay. inhibition, % at 20 µM. actives 63% (n = 1,400). AID 493151;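 active = inhibition reaching a set limit, 80% of the first screen's cutoff, at 20 µM in any replicate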;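 also: plate controls were DMSO wells with A3A for no effect and wells lacking A3A enzyme for full effect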
UDG A3A counter: UDG inhibition in APOBEC3A counter-screen | 1,000 tested, under 10 active | shares compounds with A3A deaminase | inhibition, % at 20 µM | UDG counterscreen, FAM/TAMRA uracil oligo fluorescence; call rule not given here
Starred values were filed as active, the others as inactive; nt = no result shown.

SMILES | A3A deaminase | C-LANA FP | APOBEC3G inh | Keap1 Nrf2 FP | CAL PDZ FP-1 | CAL PDZ FP-2 | APOBEC3A confirm | UDG A3A counter
CC1CCCCC12NC(=O)N(CC(=O)OCc1ccccc1F)C2=O (centres undefined) | -3 | 3 | -5 | -7 | -4 | -2 | nt | nt
CCC1Sc2ccc(S(=O)(=O)CCC(=O)N3CCc4ccccc43)cc2NC1=O (centres undefined) | 66* | 0 | -4 | -6 | 0 | -1 | 17 | 7
O=C(COc1ccccc1)OCc1cc(-c2ccco2)on1 | 0 | -1 | -7 | -3 | 4 | 0 | nt | nt
O=C(CSc1nnc(NC(=O)c2ccc3c(c2)OCO3)s1)NCc1ccco1 | 88* | -3 | -3 | -5 | -5 | -2 | -2 | 2
Cc1cccc(C(=O)NC2CCN(S(=O)(=O)c3ccc(F)cc3)CC2)c1 | -6 | 0 | -3 | 0 | -3 | 1 | nt | nt
COc1ccc(/C=C/C(=O)Nc2cc(F)ccc2C)cc1S(=O)(=O)N1CCOCC1 | 1 | 1 | -2 | 0 | -1 | -2 | nt | nt
CCN1C(=NCc2cc(OC)c(OC)c(OC)c2)N[C@@H](c2ccccc2)C(C(=O)OC)=C1C | 45* | -1 | 11 | -1 | -3 | -1 | 68* | 0
CC(C)C(NC(=O)c1ccccc1F)C(=O)NCc1ccc(F)cc1 (centres undefined) | 40* | 0 | 3 | -6 | 0 | -2 | 13 | nt
CCC(C)C(NC(N)=O)C(=O)Nc1ccc(C)c(Cl)c1 (centres undefined) | 56* | 1 | 6 | 1 | -1 | -2 | 2 | nt
CC(C)CC1c2[nH]c3ccccc3c2CCN1C(=O)c1cnccn1 (centres undefined) | 2 | nt | 3 | nt | nt | nt | nt | nt
COCc1cc(C)nc(N2CCN(Cc3ccccc3)CC2)c1C#N | 72* | 0 | 16 | 3 | 3 | -3 | 66* | -2
COc1ccc(NC(C)=O)cc1S(=O)(=O)NC(C)c1ccc(-n2ccnc2)cc1 (centres undefined) | -4 | 0 | -4 | -3 | 2 | 1 | nt | nt
O=C(NNC(=O)C1CC=CCC1C(=O)O)c1ccc(Cl)cc1 (centres undefined) | -1 | -1 | -4 | -3 | nt | -1 | nt | nt
S=C(Nc1ccccc1)Nc1ccc(Br)cc1 | -3 | 1 | -4 | -2 | 10 | -1 | nt | nt
COc1ccc(/C=C2\C(=O)NCC(=O)N2C)cc1 | 52* | 0 | 14 | -1 | -2 | nt | 75* | -3
O=C(NNS(=O)(=O)c1ccc(F)cc1)c1cc2ccccc2cc1O | -6 | -1 | -14 | -3 | -1 | 0 | nt | nt
c1ccc(NC2=NCCCCS2)cc1 | 0 | -1 | -5 | 4 | -4 | 0 | nt | nt
O=C(O)/C(=C\c1ccc(Cl)c([N+](=O)[O-])c1)c1ccc(S(=O)(=O)N2CCCC2)s1 | 55* | 6 | 10 | 2 | -2 | -1 | 47* | 2
COCCn1c(SCC(=O)Nc2ccc(OC)cc2)nnc1-c1ccoc1C | -5 | -1 | -12 | -3 | 6 | -3 | nt | nt
COc1ccc2c(=O)c3c(=O)n(Cc4ccco4)c(-c4ccccc4)nc3oc2c1 | -2 | 1 | 10 | -1 | -1 | -7 | nt | nt
COc1ccc(C(=O)OCC[N+]2(C)CCCCC2)cc1 | 64* | 0 | 12 | -3 | -1 | -2 | 78* | -3
CCc1noc(C)c1C(=O)NNC(=O)c1ccccc1 | -1 | -1 | -2 | -3 | nt | 1 | nt | nt
CC(=O)Nc1n[nH]c(=S)s1 | nt | -2 | nt | 5 | -2 | 0 | nt | nt
CCSC1=NC(=O)/C(=C2/C=Cc3ccccc3N2CC)S1 | 40* | -2 | 21 | -4 | -1 | 0 | 18 | nt
O=C(COc1cccc(C(F)(F)F)c1)NCC(c1ccco1)N1CCCC1 (centres undefined) | 46* | 4 | 2 | -5 | -3 | 1 | 3 | nt
SMILES | A3A deaminase | C-LANA FP | APOBEC3G inh | Keap1 Nrf2 FP | CAL PDZ FP-1 | CAL PDZ FP-2 | APOBEC3A confirm | UDG A3A counter
Cc1nc(C)c(C(=O)OCC(=O)Nc2cccc(C)c2C)s1 | -7 | -1 | -3 | 4 | 1 | 0 | nt | nt
NS(=O)(=O)c1ccc(CCNC(=O)C(c2ccccc2)c2ccccc2)cc1 | -4 | 0 | -9 | -8 | -11 | 0 | nt | nt
O=C(c1ccc(S(=O)(=O)N2CCCCC2)cc1)N1CCN=C1SCc1cccnc1 | 50* | 1 | -1 | -4 | 6 | 0 | 7 | 5
COc1ccc(-c2cc(-c3n[nH]c(=S)n3-c3ccccc3OC)[nH]n2)cc1 | -2 | 1 | -7 | -8 | -3 | 0 | nt | nt
Cc1[nH]c2ccccc2c1/C=C(\C#N)C(=O)NC(C)c1ccccc1 (centres undefined) | 41* | -2 | 9 | 1 | -4 | 0 | 72* | 1
CCOC(=O)Cn1c2[n+](c3ccccc31)CC(O)CS2 (centres undefined) | 69* | 1 | 30 | -3 | 4 | -1 | 86* | 5
Cc1ccccc1NC(=O)CSc1ccsc1[N+](=O)[O-] | 48* | 6 | 19 | 2 | -3 | -3 | 42* | nt
O=S(=O)(Nc1ccc2cn[nH]c2c1)c1ccc(C(F)(F)F)cc1 | -5 | -1 | -9 | -3 | -1 | -1 | nt | nt
CCOc1ccccc1OCCOCCOc1c(Cl)cccc1Cl | -1 | 1 | -6 | 1 | -4 | -1 | nt | nt
COCCN1Cc2cccc(C(=O)NCc3ccccc3OC)c2C1=O | 96* | -2 | -1 | -6 | -3 | nt | -1 | -4
COc1ccccc1-n1c(SCC(N)=O)nnc1-c1ccccc1 | 24 | 0 | -3 | 1 | 0 | -3 | nt | nt
CCOc1ccc(/C=C2\SC(=S)NC2=O)cc1OC | -2 | -1 | -5 | -3 | -2 | -1 | nt | nt
C=CCOc1ccc(C(c2c(C(=O)O)[nH]c3ccccc23)c2c(C(=O)O)[nH]c3ccccc23)cc1 | 55* | 7 | 24 | 0 | -3 | 3 | 41* | -3
COc1ccc(C(O)Cn2cc([N+](=O)[O-])nc2C)cc1 (centres undefined) | 2 | -2 | -3 | 0 | 0 | 1 | nt | nt
O=C(/C=C/c1cccc([N+](=O)[O-])c1)Nc1cccc(NC(=O)c2cccs2)c1 | 3 | 2 | 2 | -7 | 4 | -1 | nt | nt
CC1(C)CC(N2CCCCC2)=CC(=[N+]2CCCCC2)C1 | 60* | -2 | 25 | -1 | 2 | 0 | 69* | -2
COn1c(-c2ccccc2)nc2c1CCc1nonc1-2 | 54* | -1 | 0 | -2 | 3 | 0 | -7 | -2
CCCCCCSc1ccc([C@H]2N[C@@](CC(C)C)(C(=O)OC)[C@H]3C(=O)N(C)C(=O)[C@@H]23)cc1OC | -1 | 3 | -9 | -4 | -1 | -1 | nt | nt
COc1ccc(Cl)cc1NC(=O)c1cccc(-n2cnnn2)c1 | 48* | nt | -14 | nt | -2 | -2 | 8 | 3
